Source: PubChem
Most compounds without a hit are left out; they make up all but 9.5% or so of the library.
M1 ag: activates the M1 muscarinic receptor. CHO-M1 cells, Fluo-4 calcium fluorescence, agonist mode; active compounds read high. B-score at 10 µM. 64,000 compounds, 3% hits;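 active means fluorescence rise, raw or as B-score row- and column-corrected plate score, outside the 99.7% band of its plate's samples, either direction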
M1 antagonist: antagonists of rat M1 muscarinic receptor; B-score at 10 µM; CHO-M1 cells, Fluo-4 calcium, ACh EC80 antagonist mode; active compounds read low; P08482; 64,000 compounds, 3.4% hits;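 active means calcium fluorescence response, raw or row-and-column corrected B-score, differing from the plate sample mean either way at a set confidence level, mostly lower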
Target sequence (P08482 whole entry, looked up): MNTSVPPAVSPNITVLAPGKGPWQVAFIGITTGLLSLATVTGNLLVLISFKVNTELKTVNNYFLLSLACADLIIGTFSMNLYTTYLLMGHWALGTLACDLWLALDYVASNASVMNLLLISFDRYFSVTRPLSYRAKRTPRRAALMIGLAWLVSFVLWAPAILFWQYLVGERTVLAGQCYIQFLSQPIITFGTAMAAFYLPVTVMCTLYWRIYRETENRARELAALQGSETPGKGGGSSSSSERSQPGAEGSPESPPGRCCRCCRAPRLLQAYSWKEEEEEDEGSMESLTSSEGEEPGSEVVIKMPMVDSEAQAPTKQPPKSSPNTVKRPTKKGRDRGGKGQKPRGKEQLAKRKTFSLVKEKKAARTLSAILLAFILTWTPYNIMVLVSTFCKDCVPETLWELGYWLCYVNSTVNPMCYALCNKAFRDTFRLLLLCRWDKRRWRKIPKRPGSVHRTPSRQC
Jurkat tox 60K: cytotoxicity toward Jurkat cells; 56,000 compounds, 1.2% hits; inhibition, % at 4 µM; AID 463; Jurkat E6.1 viability, ATP luminescence, 48 h;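 active means inhibition above the mean inhibition of all tested compounds plus 3 SD, cut at about 28% in these data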
HEK293 NFkB inh: inhibitors of the PMA/ionomycin-induced NF-kB reporter in HEK293 cells; HEK-293 NF-kB luciferase reporter, luminescence; inhibition, % at 3 µM; 62,000 compounds, 0.21% hits;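 active means inhibition above the mean of all tested compounds plus 3 SD, cut at about 40% in these data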;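 further: 0% = stimulated DMSO wells and 100% = 10 µM reference inhibitor 5653914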
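Timing: 1 h pretreatment, 16 h stimulation, 37 °C; system: HEK-293 cells with stable firefly luciferase reporter driven by four HIV NF-kB elements; doses: 3 µM once, 0.30% DMSO; measured by: luciferase luminescence; control set: DMSO and 10 µM reference inhibitor; repeats: single test; reagent: PMA plus ionomycin mix as NF-kB-activating stimulus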
mHtt clearance: mutant huntingtin protein clearance; HeLa Exon1htt(103Q)mCFP, aggregate imaging; zero = plate's median compound well; inhibition, % at 1.5 µM; 47,000 compounds, 0.42% hits;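 active means inhibition of aggregate fluorescence above about 70%, also judged a hit by eye on the cell image, limit read from the data, passing the limit was not always enough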;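 further: cells exposed to compound for three days before fixation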
D1 allo mod: allosterically modulates the human D1 dopamine receptor; HEK293 D1, CRE-luciferase, dopamine EC30 potentiation; actives deviate in either direction; 58,000 compounds, 5.9% hits; AID 641; P21728; B-score at 10 µM;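 active means luminescence count or its row- and column-corrected plate score outside the 99.7% band of the plate's sample wells, on either side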
D1 mod confirm: confirmation of human D1 dopamine receptor allosteric modulators. shares compounds with D1 allo mod. HEK293 D1 CRE-luciferase, dopamine EC30 potentiation; active compounds read high. luminescence at 10 µM. 2,200 compounds, 88% hits;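 active means luminescence in either of two replicates above the same-plate mean plus 3 SD of the low-dose dopamine control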
D1 ag no DA: activates D1 CRE-luciferase signal without dopamine present; shares compounds with D1 allo mod; HEK293 D1 CRE-luciferase, luminescence, no dopamine; active compounds read high; luminescence at 10 µM; 1,900 compounds, 0.8% hits; AID 646; in the data active means luminescence above about 3900
Isoprot counter: counter-screen for D1 modulators: isoproterenol response in HEK293 cells; luminescence at 10 µM; shares compounds with D1 allo mod; 2,200 compounds, 63% hits; AID 647; HEK293 D1 CRE-luciferase, isoproterenol EC30 counter-screen; active compounds read high;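 active means luminescence in either replicate above plate mean of wells with a partly effective reference agonist dose plus 3 SD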;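 further: isoproterenol raises cAMP through native beta-adrenoceptor Gs so signal bypasses D1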
* hit, by the source's call; ? = inconclusive; . = not tested or not shown.

SMILES	M1 ag	M1 antagonist	Jurkat tox 60K	HEK293 NFkB inh	mHtt clearance	D1 allo mod	D1 mod confirm	D1 ag no DA	Isoprot counter
CCN1C(=O)c2cccc3c(S(=O)(=O)Nc4ccccn4)ccc1c23	-0.92	0.8	12	40*	-37	2.5*	5724*	1712	2824
Cn1c2ccccc2c2nn(-c3ccccc3)c(=O)cc21	0.26	-0.12	.	.	.	.	.	.	.
NC1=NC(c2ccc(Cl)cc2)n2c(nc3ccccc32)N1 (stereo unspecified)	0.014	-0.61	8	19	.	9.1*	11876*	1532	4456
O=C(Nc1ccc(F)cc1)N1CCOCC1	0.094	1.1	-6	1	-2	5.4*	5328	1472	2160
CCCSc1nc2c(cnn2-c2ccccc2)c(=O)[nH]1	0.96	0.13	-6	10	.	11*	17784*	1636	3568*
CCC(C)Sc1nc2c(c(=O)n1C)SC(C)C2 (stereo unspecified)	-0.02	-1.1	7	13	.	3.9*	8748*	1640	2616
NC(=O)c1cc(Cc2ccccc2)sc1NC(=O)c1ccco1	1.5	0.15	-9	-40	.	8.4*	15080*	1668	3656*
COc1ccc(-c2noc(CSc3nnc(CCc4ccccc4)n3-c3ccccc3)n2)cc1OC	-0.25	-1.4	5	7	27	7.2*	10480*	1584	3456*
C/C=C/CSc1nc2c(c(=O)[nH]c(=O)n2C)n1CCC	0.89	0.099	1	9	.	14*	14660*	1456	3616*
O=C(NC1CCCCC1)c1ccccc1NC(=O)C1CC(=O)N(c2ccc(Cl)cc2)C1 (stereo unspecified)	.	.	.	.	22	.	.	.	.
O=C(NCCCc1ccccc1)c1cnc2n(c1=O)CCS2	-0.77	0.25	-2	-15	12	-0.036	.	.	.
O=C(CCn1c(=O)c2sccc2n(CC(=O)OCc2ccccc2)c1=O)NCc1ccco1	0.2	0.54	-4	11	-4	-0.97	.	.	.
COc1cc(C)nc(Oc2ccc(=O)[nH]n2)n1	0.035	0.89	.	.	.	.	.	.	.
Cc1cc(C)n(-c2nc3ccccc3nc2Nc2ccc(CC(=O)O)cc2)n1	0.52	-0.061	-3	8	?	21*	7376*	1728	2624
CCOC(=O)CSc1nc(C)c2ccc(C)cc2n1	.	.	.	.	37	.	.	.	.
COC(=O)c1ccc(Oc2cc(C)nc(-n3nc(C)cc3C)n2)cc1	0.18	-0.3	100*	37	-21	7.8*	18884*	1876	5724*
NC(=O)c1cnn2c(C(F)(F)F)cc(-c3ccccc3)nc12	0.45	0.58	-3	1	15	7.9*	17628*	1408	4488*
COc1ccc(C2CC(=O)Nc3ccccc3S2(=O)=O)cc1OC (stereo unspecified)	-0.99	-0.0081	4	12	.	2.9*	9916*	1608	2252
c1ccc(OCCCc2nc(-c3ccccn3)no2)cc1	0.28	0.47	4	6	2	0.43	.	.	.
CCN(CC)c1ccc(NC(=O)c2cc(Cl)ccc2OC)cc1	.	.	.	.	6	.	.	.	.
O=C(c1cccs1)N(Cc1ccccn1)Cc1ccco1	0	-0.25	8	4	.	10*	13228*	1456	4076*
CNC(=O)c1cc2cc(Cl)cc(OC)c2oc1=O	2.5	-0.62	-4	4	-13	-0.13	.	.	.
Cc1cc(NC(=O)c2ccc(NC(=O)C(C)Oc3ccccc3)cc2)no1 (stereo unspecified)	-0.012	0.0013	5	-7	.	-0.023	.	.	.
COc1cccc(NC(=O)N2CCN(c3ccc(C(F)(F)F)cn3)CC2)c1	-0.017	-0.62	20	22	-56	-0.26	.	.	.
